Measured values as given in paper PMC4823774 (Bioorganic & medicinal chemistry letters, 2016).
Blank lines part the entries; values can stand above or below the compound they belong to.

Columns and labels:
human mGlu1 = human mGlu1 (Homo sapiens, UniProt Q13255); assay: Calcium mobilization mGlu1 PAM assay; assay type: cell-based
Outline: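 Tetracycline-inducible human mGlu1 T-REx-293 cells, induced overnight at 80,000 cells/well with 50 ng/mL tetracycline. Loaded with 1.15 μM Fluo-4 AM in HBSS/20 mM HEPES/2.5 mM probenecid, 45 min, 37 °C. Half-log dilutions or DMSO preincubated 2.5 min, then EC20 glutamate for 1 min. ECmax glutamate on vehicle wells. Peak minus pre-agonist basal fluorescence; concentration-response curve fitting.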

CNS penetration = conditions: in vivo
[1] = Human liver microsome stability and intrinsic clearance; assay type: in vitro ADME; conditions: for stability in human liver microsomes: in words
[2] = Rat liver microsome stability and intrinsic clearance; assay type: in vitro ADME; conditions: for stability in rat liver microsomes: in words
[3] = Rat brain homogenate binding; assay type: in vitro ADME
Human plasma stability = assay type: in vitro ADME
Rat plasma stability = assay type: in vitro ADME
CYP = CYP profile; assay type: in vitro ADME
[4] = Clearance in in vitro DMPK assays, species not stated; assay type: in vitro ADME

human mGlu1, sequence (Q13255 19-1194): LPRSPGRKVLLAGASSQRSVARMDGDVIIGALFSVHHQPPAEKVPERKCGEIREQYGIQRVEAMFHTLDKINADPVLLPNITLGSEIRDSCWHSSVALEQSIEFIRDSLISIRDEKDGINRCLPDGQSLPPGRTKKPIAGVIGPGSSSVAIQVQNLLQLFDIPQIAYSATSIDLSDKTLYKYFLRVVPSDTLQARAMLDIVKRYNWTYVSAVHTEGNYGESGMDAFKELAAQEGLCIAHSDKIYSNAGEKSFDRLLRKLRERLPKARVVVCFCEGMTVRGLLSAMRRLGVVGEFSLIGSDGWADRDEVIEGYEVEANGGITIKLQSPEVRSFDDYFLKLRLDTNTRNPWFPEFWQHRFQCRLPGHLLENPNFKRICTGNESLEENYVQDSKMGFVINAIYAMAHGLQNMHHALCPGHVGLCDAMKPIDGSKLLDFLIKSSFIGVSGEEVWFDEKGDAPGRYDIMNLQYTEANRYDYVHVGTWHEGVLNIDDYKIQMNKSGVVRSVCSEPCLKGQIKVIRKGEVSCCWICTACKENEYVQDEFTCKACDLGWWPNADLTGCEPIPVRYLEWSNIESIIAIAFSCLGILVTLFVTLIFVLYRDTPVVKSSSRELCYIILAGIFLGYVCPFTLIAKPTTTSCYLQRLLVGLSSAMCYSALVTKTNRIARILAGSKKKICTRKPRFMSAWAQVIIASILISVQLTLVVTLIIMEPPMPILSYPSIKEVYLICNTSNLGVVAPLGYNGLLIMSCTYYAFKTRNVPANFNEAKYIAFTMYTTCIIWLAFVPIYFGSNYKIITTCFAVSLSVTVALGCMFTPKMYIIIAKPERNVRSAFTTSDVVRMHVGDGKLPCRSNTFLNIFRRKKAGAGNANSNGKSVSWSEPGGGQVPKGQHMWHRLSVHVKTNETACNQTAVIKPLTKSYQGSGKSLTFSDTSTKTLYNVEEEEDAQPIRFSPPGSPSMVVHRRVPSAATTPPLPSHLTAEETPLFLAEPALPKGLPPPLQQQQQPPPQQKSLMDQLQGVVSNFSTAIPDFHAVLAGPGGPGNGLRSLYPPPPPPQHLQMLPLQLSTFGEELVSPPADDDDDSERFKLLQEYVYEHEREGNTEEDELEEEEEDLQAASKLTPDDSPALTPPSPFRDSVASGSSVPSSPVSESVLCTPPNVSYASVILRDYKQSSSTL

SMILES: Cc1ccoc1C(=O)Nc1ccc(N2C(=O)[C@H]3CCCC[C@H]3C2=O)c(Cl)c1 [20a]
- mGlu1 PAM activity (in words) (human mGlu1): inactive

SMILES: Cc1ccoc1C(=O)Nc1ccc(N2C(=O)[C@@H]3CCCC[C@H]3C2=O)c(Cl)c1 [20b]
- mGlu1 PAM activity (in words) (human mGlu1): inactive

SMILES: Cc1ccoc1C(=O)Nc1ccc(NC(=O)c2ccccc2C(=O)O)c(Cl)c1 [20c]
- CNS penetration (in words) (CNS penetration): not CNS penetrant

SMILES: Cc1ccoc1C(=O)Nc1ccc(N2Cc3ccccc3C2=O)c(Cl)c1 [20e]
- mGlu1 PAM activity (in words) (human mGlu1): active
- stability in human liver microsomes [1]: complete stability
- stability in rat liver microsomes [2]: complete stability

SMILES: Cc1ccoc1C(=O)Nc1ccc(N2Cc3ccccc3C2)c(Cl)c1 [20f]
- mGlu1 PAM activity (in words) (human mGlu1): active

SMILES: Cc1ccoc1C(=O)Nc1ccc(N2C(=O)Cc3ccccc32)c(Cl)c1 [20g]
- mGlu1 PAM activity (in words) (human mGlu1): inactive

SMILES: Cc1ccoc1C(=O)Nc1ccc(N2CCc3ccccc32)c(Cl)c1 [20h]
- mGlu1 PAM activity (in words) (human mGlu1): active

SMILES: Cc1ccoc1C(=O)Nc1ccc(N2C(=O)Cc3ccccc3C2=O)c(Cl)c1 [compound 17]
- stability in human plasma (Human plasma stability): unstable
- stability in rat plasma (Rat plasma stability): unstable
- CYP profile (in words) (CYP): clean CYP profile

SMILES: Cc1ccoc1C(=O)Nc1ccc(N2C(=O)CCc3ccccc32)c(Cl)c1 [compound 19]
- clearance (in words) [4]: supprahepatic
- stability in human plasma (Human plasma stability): stable
- stability in rat plasma (Rat plasma stability): stable

Now from value to compound:

- mGlu1 pEC50 (±SEM) (human mGlu1; calcium mobilization, n=3 in triplicate, tables): 6.75±0.07
- stability in human liver microsomes [1]: hydrolytically stable
- CLhep predicted ([1]; liver microsomes): 8.53 mL/min/kg
- stability in rat liver microsomes [2]: hydrolytically stable
- CLhep predicted ([2]; liver microsomes): 54.1 mL/min/kg
- CLp (In vivo rat PK): 11.1 mL/min/kg
- brain homogenate binding [3]: > 99%
SMILES: Cc1ccoc1C(=O)Nc1ccc(N2Cc3c(Cl)cccc3C2=O)c(Cl)c1 [21a, N-(3-chloro-4-(4-chloro-1-oxoisoindolin-2-yl)phenyl)-3-methylfuran-2-carboxamide]

- EC50 (human mGlu1): ~1000 nM
SMILES: Cc1ccoc1C(=O)Nc1ccc(N2Cc3c(Cl)cccc3C2=O)cc1F [22h]

- EC50 (human mGlu1): ~1000 nM
SMILES: Cc1cccnc1C(=O)Nc1ccc(N2Cc3c(Cl)cccc3C2=O)c(Cl)c1 [22k]
